Data: ChEMBL document CHEMBL4689842, “EUbOPEN Chemogenomics Library wave 1” (2021)
Where “and” joins values, the source holds several entries; their conditions need not be identical. Equal entries are not always repeated.

Tested on: U2OS
Test: Multiplex assay against U2OS
Format: toxicity, cell-based
Details: human
Method in brief: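 Imaging took place on a CQ1 microscope at 37°C and 5% CO2 once compound had been added to live cells stained at seeding with Hoechst33342, BioTracker Green Microtubule Cytoskeleton Dye, MitoTracker Red and Annexin V Alexa Fluor 680. CellPathfinder machine-learning gating classed cells as Hoechst high-intensity objects or normal cells, classed normal cells as having healthy, pyknosed or fragmented nuclei, and classed pyknosed cells as mitotic or apoptotic. Tubulin, mitochondrial-mass and membrane-permeability phenotypes are per cents of the healthy-nucleus cells.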

[1] = 12 h, 1 µM, compound concentration 1 uM, replicate 1
[2] = 12 h, 1 µM, compound concentration 1 uM, replicate 2
[3] = 12 h, 10 µM, compound concentration 10 uM, replicate 1
[4] = 12 h, 10 µM, compound concentration 10 uM, replicate 2
[5] = 24 h, 1 µM, compound concentration 1 uM, replicate 1
[6] = 24 h, 1 µM, compound concentration 1 uM, replicate 2
[7] = 24 h, 10 µM, compound concentration 10 uM, replicate 1
[8] = 24 h, 10 µM, compound concentration 10 uM, replicate 2
[9] = 48 h, 10 µM, compound concentration 10 uM, replicate 1
[10] = 48 h, 10 µM, compound concentration 10 uM, replicate 2

CCOC(=O)Nc1cc(-c2ccc(C)c(NS(C)(=O)=O)c2)nn2c(C)nnc12
Population Apoptotic (%) [1]: 83% | Population Fragmented Nuclei (%) [1]: 7% | Population Healthy Nuclei (%) [1]: 89% | Population Hoechst High Intensity Objects (%) [1]: 2% | Population Membrane Permeable-Phenotype (%) [1]: 9% | Population Mitochondria Different-Phenotype (%) [1]: 27% | Population Mitotic Cells (%) [1]: 16% | Population Normal (%) [1]: 97% | Population Pyknosed Nuclei (%) [1]: 3% | Population Tubulin-Different-Phenotype (%) [1]: 26% | Total Cell Count [1]: 184 | Population Apoptotic (%) [2]: 100% | Population Fragmented Nuclei (%) [2]: 11% | Population Healthy Nuclei (%) [2]: 88% | Population Hoechst High Intensity Objects (%) [2]: 11% | Population Membrane Permeable-Phenotype (%) [2]: 7% | Population Mitochondria Different-Phenotype (%) [2]: 31% | Population Mitotic Cells (%) [2]: 0% | Population Normal (%) [2]: 88% | Population Pyknosed Nuclei (%) [2]: 0% | Population Tubulin-Different-Phenotype (%) [2]: 47% | Total Cell Count [2]: 152 | Population Apoptotic (%) [3]: 36% and 50% | Population Fragmented Nuclei (%) [3]: 7% and 3% | Population Healthy Nuclei (%) [3]: 85% and 87% | Population Hoechst High Intensity Objects (%) [3]: 4% and 3% | Population Membrane Permeable-Phenotype (%) [3]: 2% and 7% | Population Mitotic Cells (%) [3]: 63% and 50% | Population Normal (%) [3]: 95% and 96% | Population Pyknosed Nuclei (%) [3]: 7% and 8% | Total Cell Count [3]: 284 and 216 | Population Fragmented Nuclei (%) [4]: 8% and 6% | Population Healthy Nuclei (%) [4]: 86% and 89% | Population Hoechst High Intensity Objects (%) [4]: 2% and 10% | Population Membrane Permeable-Phenotype (%) [4]: 0% and 6% | Population Mitochondria Different-Phenotype (%) [4]: 11% and 29% | Population Mitotic Cells (%) [4]: 60% and 100% | Population Normal (%) [4]: 97% and 89% | Population Pyknosed Nuclei (%) [4]: 5% and 3% | Population Tubulin-Different-Phenotype (%) [4]: 89% and 30% | Total Cell Count [4]: 101 and 206 | Population Apoptotic (%) [5]: 22% | Population Fragmented Nuclei (%) [5]: 7% | Population Healthy Nuclei (%) [5]: 88% | Population Hoechst High Intensity Objects (%) [5]: 2% | Population Mitochondria Different-Phenotype (%) [5]: 32% | Population Mitotic Cells (%) [5]: 77% | Population Normal (%) [5]: 97% | Population Pyknosed Nuclei (%) [5]: 3% | Population Tubulin-Different-Phenotype (%) [5]: 32% | Total Cell Count [5]: 257 | Population Apoptotic (%) [6]: 20% | Population Fragmented Nuclei (%) [6]: 9% | Population Healthy Nuclei (%) [6]: 84% | Population Hoechst High Intensity Objects (%) [6]: 7% | Population Membrane Permeable-Phenotype (%) [6]: 4% | Population Mitochondria Different-Phenotype (%) [6]: 34% | Population Mitotic Cells (%) [6]: 80% | Population Normal (%) [6]: 92% | Population Pyknosed Nuclei (%) [6]: 5% | Population Tubulin-Different-Phenotype (%) [6]: 59% | Total Cell Count [6]: 195 | Population Fragmented Nuclei (%) [7]: 5% | Population Healthy Nuclei (%) [7]: 87% and 93% | Population Hoechst High Intensity Objects (%) [7]: 3% and 1% | Population Membrane Permeable-Phenotype (%) [7]: 1% and 4% | Population Mitochondria Different-Phenotype (%) [7]: 11% and 18% | Population Mitotic Cells (%) [7]: 88% and 33% | Population Normal (%) [7]: 96% and 98% | Population Pyknosed Nuclei (%) [7]: 7% and 3% | Total Cell Count [7]: 378 and 305 | Population Apoptotic (%) [8]: 28% and 53% | Population Fragmented Nuclei (%) [8]: 3% and 7% | Population Healthy Nuclei (%) [8]: 90% and 86% | Population Hoechst High Intensity Objects (%) [8]: 2% and 9% | Population Membrane Permeable-Phenotype (%) [8]: 0% and 5% | Population Mitochondria Different-Phenotype (%) [8]: 16% and 30% | Population Mitotic Cells (%) [8]: 71% and 46% | Population Normal (%) [8]: 97% and 90% | Population Pyknosed Nuclei (%) [8]: 5% and 6% | Population Tubulin-Different-Phenotype (%) [8]: 96% and 35% | Total Cell Count [8]: 137 and 273 | Population Apoptotic (%) [9]: 36% | Population Fragmented Nuclei (%) [9]: 5% | Population Healthy Nuclei (%) [9]: 91% | Population Hoechst High Intensity Objects (%) [9]: 1% | Population Mitochondria Different-Phenotype (%) [9]: 10% | Population Mitotic Cells (%) [9]: 63% | Population Normal (%) [9]: 98% | Population Pyknosed Nuclei (%) [9]: 3% | Population Tubulin-Different-Phenotype (%) [9]: 98% | Total Cell Count [9]: 662 | Population Apoptotic (%) [10]: 17% | Population Fragmented Nuclei (%) [10]: 2% | Population Healthy Nuclei (%) [10]: 90% | Population Hoechst High Intensity Objects (%) [10]: 2% | Population Membrane Permeable-Phenotype (%) [10]: 0% | Population Mitochondria Different-Phenotype (%) [10]: 12% | Population Mitotic Cells (%) [10]: 82% | Population Normal (%) [10]: 97% | Population Pyknosed Nuclei (%) [10]: 6% | Population Tubulin-Different-Phenotype (%) [10]: 91% | Total Cell Count [10]: 261
